Assay results as given in ChEMBL document CHEMBL5661979, “Pharmacological inhibition of BMK1 suppresses tumor growth through promyelocytic leukemia protein” (Cancer Cell, 2010).
Calls of active or inactive are those of the source. No cut-off for these calls is given here.

Legend:
[1] = target: T1, Non-receptor tyrosine-protein kinase TNK1 (Homo sapiens) (UniProt Q13470); experiment: Inhibition of TNK1 (unknown origin) assessed as remaining activity at 10 uM by ATP-competition binding assay relative to control
T1 sequence (whole entry): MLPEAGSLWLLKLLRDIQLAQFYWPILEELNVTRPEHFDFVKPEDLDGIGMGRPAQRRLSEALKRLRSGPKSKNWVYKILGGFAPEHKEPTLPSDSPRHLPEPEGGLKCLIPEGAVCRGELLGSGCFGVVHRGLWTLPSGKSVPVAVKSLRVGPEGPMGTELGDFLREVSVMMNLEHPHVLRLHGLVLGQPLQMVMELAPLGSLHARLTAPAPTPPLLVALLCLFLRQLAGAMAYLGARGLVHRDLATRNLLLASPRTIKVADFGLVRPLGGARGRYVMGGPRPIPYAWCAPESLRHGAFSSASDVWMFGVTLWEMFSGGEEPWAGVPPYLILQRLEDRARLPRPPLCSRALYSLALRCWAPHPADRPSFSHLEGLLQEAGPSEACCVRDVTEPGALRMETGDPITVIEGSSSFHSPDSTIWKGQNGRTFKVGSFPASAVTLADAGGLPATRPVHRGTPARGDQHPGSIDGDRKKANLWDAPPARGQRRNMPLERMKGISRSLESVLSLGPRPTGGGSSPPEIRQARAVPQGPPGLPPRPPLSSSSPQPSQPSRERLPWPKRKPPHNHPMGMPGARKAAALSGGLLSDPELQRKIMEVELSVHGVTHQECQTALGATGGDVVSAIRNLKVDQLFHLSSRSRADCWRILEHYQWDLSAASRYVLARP

[2] = target: Ribosomal protein S6 kinase alpha-5 (Homo sapiens, UniProt O75582); experiment: Inhibition of MSK1 in human HeLa cells lysate pre incubated for 15 mins followed by ATP acyl phosphate probe addition and measured after 10 mins by LC-MS/MS analysis; type: subcellular
Ribosomal protein S6 kinase alpha-5, sequence (O75582 whole entry): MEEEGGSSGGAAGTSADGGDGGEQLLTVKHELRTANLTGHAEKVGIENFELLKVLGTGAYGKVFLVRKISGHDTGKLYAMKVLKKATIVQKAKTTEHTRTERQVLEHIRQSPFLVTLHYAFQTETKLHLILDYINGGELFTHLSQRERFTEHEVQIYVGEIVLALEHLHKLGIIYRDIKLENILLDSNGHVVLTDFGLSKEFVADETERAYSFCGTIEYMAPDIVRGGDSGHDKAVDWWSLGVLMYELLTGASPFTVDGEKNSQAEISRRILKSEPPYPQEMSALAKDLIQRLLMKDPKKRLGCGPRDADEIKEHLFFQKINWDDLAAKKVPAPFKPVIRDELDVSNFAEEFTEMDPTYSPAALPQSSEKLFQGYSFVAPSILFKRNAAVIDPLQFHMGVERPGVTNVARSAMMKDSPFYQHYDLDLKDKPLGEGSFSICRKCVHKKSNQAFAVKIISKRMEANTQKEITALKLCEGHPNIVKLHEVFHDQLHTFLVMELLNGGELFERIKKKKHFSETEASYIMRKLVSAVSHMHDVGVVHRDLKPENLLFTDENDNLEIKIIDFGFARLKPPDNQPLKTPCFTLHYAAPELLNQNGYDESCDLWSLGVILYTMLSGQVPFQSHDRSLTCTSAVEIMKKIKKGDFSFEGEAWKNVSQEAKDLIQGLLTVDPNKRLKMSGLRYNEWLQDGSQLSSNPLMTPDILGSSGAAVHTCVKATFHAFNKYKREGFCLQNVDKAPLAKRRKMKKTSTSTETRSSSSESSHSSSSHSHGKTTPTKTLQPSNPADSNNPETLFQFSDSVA

[3] = target: T2, Ribosomal protein S6 kinase alpha-3 (Homo sapiens, UniProt P51812); experiment: Inhibition of RSK2 in human HeLa cells lysate pre incubated for 15 mins followed by ATP acyl phosphate probe addition and measured after 10 mins by LC-MS/MS analysis; type: subcellular
T2 sequence (P51812 whole entry): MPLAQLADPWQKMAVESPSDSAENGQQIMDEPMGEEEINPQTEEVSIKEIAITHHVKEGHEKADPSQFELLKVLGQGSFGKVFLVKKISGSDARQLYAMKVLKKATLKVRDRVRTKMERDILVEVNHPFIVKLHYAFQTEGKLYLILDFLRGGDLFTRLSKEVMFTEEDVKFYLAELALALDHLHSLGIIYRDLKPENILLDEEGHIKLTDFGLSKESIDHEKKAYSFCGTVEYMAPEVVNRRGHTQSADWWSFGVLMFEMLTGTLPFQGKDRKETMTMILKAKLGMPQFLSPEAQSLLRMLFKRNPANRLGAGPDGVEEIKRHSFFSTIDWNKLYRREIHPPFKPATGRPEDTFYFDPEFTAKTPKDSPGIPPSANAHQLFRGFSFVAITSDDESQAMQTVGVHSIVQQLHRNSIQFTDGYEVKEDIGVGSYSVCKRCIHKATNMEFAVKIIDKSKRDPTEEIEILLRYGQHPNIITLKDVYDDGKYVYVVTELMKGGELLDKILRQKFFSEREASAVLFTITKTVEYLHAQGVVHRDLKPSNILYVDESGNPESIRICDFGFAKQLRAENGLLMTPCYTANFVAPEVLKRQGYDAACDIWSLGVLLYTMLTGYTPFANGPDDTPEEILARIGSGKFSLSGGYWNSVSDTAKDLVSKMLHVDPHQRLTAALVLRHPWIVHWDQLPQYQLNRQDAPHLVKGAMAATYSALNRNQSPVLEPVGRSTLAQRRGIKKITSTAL

[4] = target: Transcription intermediary factor 1-beta (Homo sapiens, UniProt Q13263); experiment: Inhibition of TIF1b in human HeLa cells lysate pre incubated for 15 mins followed by ATP acyl phosphate probe addition and measured after 10 mins by LC-MS/MS analysis; type: subcellular
[5] = target: Serine/threonine-protein kinase/endoribonuclease IRE1 (Homo sapiens, UniProt O75460); experiment: Inhibition of IRE1 in human HeLa cells lysate pre incubated for 15 mins followed by ADP acyl phosphate probe addition and measured after 10 mins by LC-MS/MS analysis; type: subcellular
Serine/threonine-protein kinase/endoribonuclease IRE1, sequence (O75460 whole entry): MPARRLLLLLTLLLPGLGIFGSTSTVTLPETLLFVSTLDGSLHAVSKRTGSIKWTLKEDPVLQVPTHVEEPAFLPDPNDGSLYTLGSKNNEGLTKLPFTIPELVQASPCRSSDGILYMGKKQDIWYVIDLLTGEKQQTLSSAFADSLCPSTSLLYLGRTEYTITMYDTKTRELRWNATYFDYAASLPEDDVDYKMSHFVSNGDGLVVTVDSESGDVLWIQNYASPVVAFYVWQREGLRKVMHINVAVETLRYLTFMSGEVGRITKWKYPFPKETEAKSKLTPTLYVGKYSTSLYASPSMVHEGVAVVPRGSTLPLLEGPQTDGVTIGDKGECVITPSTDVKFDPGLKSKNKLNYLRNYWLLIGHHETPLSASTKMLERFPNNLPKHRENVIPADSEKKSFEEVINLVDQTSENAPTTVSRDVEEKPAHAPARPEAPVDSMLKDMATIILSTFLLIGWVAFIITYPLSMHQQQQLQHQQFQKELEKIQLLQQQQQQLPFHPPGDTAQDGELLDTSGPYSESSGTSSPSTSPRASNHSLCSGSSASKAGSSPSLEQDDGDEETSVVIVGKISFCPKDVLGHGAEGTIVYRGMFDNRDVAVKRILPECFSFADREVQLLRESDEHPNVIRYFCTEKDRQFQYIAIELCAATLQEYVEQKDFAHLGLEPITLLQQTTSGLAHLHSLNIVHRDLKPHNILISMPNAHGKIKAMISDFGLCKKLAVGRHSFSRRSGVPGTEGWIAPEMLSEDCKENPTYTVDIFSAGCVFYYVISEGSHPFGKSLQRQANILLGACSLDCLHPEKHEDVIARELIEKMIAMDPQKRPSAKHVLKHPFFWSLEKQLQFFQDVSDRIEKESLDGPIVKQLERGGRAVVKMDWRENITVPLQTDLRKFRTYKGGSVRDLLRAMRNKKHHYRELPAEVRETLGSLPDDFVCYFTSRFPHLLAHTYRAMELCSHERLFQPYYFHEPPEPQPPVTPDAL

[6] = target: Serine/threonine-protein kinase 3/4 (Homo sapiens, UniProt Q13043+Q13188); experiment: Inhibition of MST1/2 in human HeLa cells lysate pre incubated for 15 mins followed by ADP acyl phosphate probe addition and measured after 10 mins by LC-MS/MS analysis; type: subcellular
[7] = target: T2, Ribosomal protein S6 kinase alpha-3; experiment: Inhibition of RSK2 domain 2 in human HeLa cells lysate at 50 uM pre incubated for 15 mins followed by ATP acyl phosphate probe addition and measured after 10 mins by LC-MS/MS analysis relative to control; type: subcellular; conditions: time 25.0 min
[8] = target: Glycogen synthase kinase-3 alpha (Homo sapiens, UniProt P49840); experiment: Inhibition of GSK3A in human HeLa cells lysate at 50 uM pre incubated for 15 mins followed by ATP acyl phosphate probe addition and measured after 10 mins by LC-MS/MS analysis relative to control; type: subcellular; conditions: time 25.0 min
Glycogen synthase kinase-3 alpha, sequence (P49840 2-483 limits assumed): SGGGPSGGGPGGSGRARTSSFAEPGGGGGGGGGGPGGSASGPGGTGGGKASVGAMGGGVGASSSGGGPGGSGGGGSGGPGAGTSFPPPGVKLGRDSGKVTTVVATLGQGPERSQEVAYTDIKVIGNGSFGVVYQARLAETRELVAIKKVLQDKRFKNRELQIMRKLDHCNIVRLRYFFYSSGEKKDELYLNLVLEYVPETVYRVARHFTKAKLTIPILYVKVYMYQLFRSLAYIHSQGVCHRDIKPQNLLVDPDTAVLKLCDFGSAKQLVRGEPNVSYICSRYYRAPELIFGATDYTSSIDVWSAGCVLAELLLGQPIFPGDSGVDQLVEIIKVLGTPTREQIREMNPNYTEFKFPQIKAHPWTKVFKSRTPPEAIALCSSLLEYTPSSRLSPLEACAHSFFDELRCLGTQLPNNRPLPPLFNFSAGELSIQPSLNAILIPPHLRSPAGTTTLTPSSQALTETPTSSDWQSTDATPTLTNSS

[9] = target: Dual specificity mitogen-activated protein kinase kinase 1 (Homo sapiens, UniProt Q02750); experiment: Inhibition of MAP2K1 in human HeLa cells lysate at 50 uM pre incubated for 15 mins followed by ATP acyl phosphate probe addition and measured after 10 mins by LC-MS/MS analysis relative to control; type: subcellular; conditions: time 25.0 min
Dual specificity mitogen-activated protein kinase kinase 1, sequence (Q02750 whole entry): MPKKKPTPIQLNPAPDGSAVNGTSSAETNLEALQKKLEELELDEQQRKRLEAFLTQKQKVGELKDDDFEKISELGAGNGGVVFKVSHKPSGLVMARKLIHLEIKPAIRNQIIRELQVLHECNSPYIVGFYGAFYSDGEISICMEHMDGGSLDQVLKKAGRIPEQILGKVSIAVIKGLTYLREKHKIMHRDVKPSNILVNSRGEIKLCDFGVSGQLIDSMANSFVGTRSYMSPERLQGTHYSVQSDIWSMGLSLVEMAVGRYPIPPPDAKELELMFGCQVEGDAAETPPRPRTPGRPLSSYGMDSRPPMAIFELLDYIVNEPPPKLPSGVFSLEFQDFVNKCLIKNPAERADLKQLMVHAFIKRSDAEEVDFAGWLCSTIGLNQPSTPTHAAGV

[10] = target: Calcium/calmodulin-dependent protein kinase type II subunit gamma (Homo sapiens, UniProt Q13555); experiment: Inhibition of CAMK2g in human HeLa cells lysate at 10 uM pre incubated for 15 mins followed by ATP acyl phosphate probe addition and measured after 10 mins by LC-MS/MS analysis relative to control; type: subcellular; conditions: time 25.0 min
Method in brief: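 KiNativ-type profiling in HeLa lysate (5 mg/mL total protein). Lysate preincubated 15 min with inhibitor at 50, 10, 2, 0.8 or 0 μM, then ATP or ADP acylphosphate probe added (5 μM final) for 10 min. Reaction stopped with urea and analysed by targeted MS, using up to four fragment ions per kinase peptide-probe conjugate. % inhibition calculated against untreated lysate. Duplicate reactions.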

[11] = Inhibition of MAP3K2/3 in human HeLa cells lysate at 10 uM pre incubated for 15 mins followed by ATP acyl phosphate probe addition and measured after 10 mins by LC-MS/MS analysis relative to control; conditions: 25 min, condition cancer
SRSF protein kinase 1 = SRSF protein kinase 1 (Homo sapiens, UniProt Q96SB4); experiment: Inhibition of SRPK1 in human HeLa cells lysate at 2 uM pre incubated for 15 mins followed by ATP acyl phosphate probe addition and measured after 10 mins by LC-MS/MS analysis relative to control; type: subcellular; conditions: time 25.0 min
SRSF protein kinase 1, sequence (Q96SB4 whole entry): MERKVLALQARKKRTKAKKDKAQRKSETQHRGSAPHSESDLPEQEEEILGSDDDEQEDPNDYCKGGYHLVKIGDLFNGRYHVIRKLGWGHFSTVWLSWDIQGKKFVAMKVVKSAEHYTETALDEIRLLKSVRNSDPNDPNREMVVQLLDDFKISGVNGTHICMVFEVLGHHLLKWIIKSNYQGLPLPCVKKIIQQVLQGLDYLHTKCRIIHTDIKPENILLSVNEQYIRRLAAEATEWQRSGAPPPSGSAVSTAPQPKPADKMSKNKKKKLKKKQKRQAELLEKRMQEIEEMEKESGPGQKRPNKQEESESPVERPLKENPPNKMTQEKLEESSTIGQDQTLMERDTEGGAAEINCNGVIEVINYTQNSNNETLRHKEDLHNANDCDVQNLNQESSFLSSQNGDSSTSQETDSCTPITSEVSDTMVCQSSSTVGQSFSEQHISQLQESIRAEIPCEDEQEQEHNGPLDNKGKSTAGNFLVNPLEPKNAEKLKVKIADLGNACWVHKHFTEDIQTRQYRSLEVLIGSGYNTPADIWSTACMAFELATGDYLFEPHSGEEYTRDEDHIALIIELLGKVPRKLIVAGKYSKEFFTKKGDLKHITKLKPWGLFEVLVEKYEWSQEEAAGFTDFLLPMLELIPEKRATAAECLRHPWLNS

[12] = target: Mitogen-activated protein kinase kinase kinase 11 (Homo sapiens, UniProt Q16584); experiment: Inhibition of MLK3 in human HeLa cells lysate at 2 uM pre incubated for 15 mins followed by ATP acyl phosphate probe addition and measured after 10 mins by LC-MS/MS analysis relative to control; type: subcellular; conditions: time 25.0 min
[13] = target: Dual specificity mitogen-activated protein kinase kinase; MEK1/2 (Homo sapiens, UniProt P36507+Q02750); experiment: Inhibition of MAP2K1/MAP2K2 in human HeLa cells lysate at 2 uM pre incubated for 15 mins followed by ATP acyl phosphate probe addition and measured after 10 mins by LC-MS/MS analysis relative to control; type: subcellular; conditions: time 25.0 min
Dual specificity mitogen-activated protein kinase kinase; MEK1/2, sequence (P36507 whole entry, looked up): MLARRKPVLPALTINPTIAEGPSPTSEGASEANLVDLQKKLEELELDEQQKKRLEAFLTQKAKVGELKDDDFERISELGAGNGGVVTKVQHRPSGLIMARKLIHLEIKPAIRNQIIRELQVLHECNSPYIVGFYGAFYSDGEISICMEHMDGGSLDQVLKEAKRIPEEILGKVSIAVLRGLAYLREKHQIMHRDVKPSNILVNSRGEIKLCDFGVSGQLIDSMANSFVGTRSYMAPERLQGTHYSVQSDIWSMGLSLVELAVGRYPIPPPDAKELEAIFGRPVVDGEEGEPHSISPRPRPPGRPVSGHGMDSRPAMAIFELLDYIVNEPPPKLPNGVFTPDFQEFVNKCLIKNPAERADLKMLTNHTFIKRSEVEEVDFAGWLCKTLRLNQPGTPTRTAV
Dual specificity mitogen-activated protein kinase kinase; MEK1/2, sequence (Q02750 whole entry, looked up): as the sequence (Q02750 whole entry) above

[14] = Inhibition of SRC/FYN/YES in human HeLa cells lysate at 2 uM pre incubated for 15 mins followed by ATP acyl phosphate probe addition and measured after 10 mins by LC-MS/MS analysis relative to control; conditions: 25 min, condition cancer
[15] = Half life in Sprague-Dawley rat at 1 mg/kg, iv measured up to 8 hrs by LC-MS/MS analysis; type: ADME, organism-based; conditions: in vivo
[16] = Toxicity in C57Bl/6 mouse assessed as effect on sodium level at 50 mg/kg, ip for 14 days (reference value: 156 mM); type: organism-based; conditions: in vivo, 336 h, time 14 day
Lewis lung carcinoma = experiment: Antitumor activity against mouse LL2 cells allografted in C57Bl/6 mouse assessed as reduction tumor growth at 50 mg/kg, ip administered for 17 days; type: functional, organism-based; conditions: time 17.0 day
Method in brief: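 LL/2 cells (1×10^6, in DMEM) were injected s.c. into the right flank of 6-week-old C57Bl/6 mice on day 0. Dosing was 50 mg/kg i.p. twice daily, starting on day 1, 7 or 10 and continuing to day 17; controls received carrier. 6 mice per treated group. Tumors were measured every 2–3 days.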

For `CCOc1cc(N2CCC(O)CC2)ccc1Nc1ncc2c(n1)N(C)c1ccccc1C(=O)N2C`, the Activity [1] was 7.8%, the IC50 [2] was over 50 µM and the IC50 [3] was over 50 µM. It also gave an IC50 [4] of over 50 µM, an IC50 [5] of over 50 µM and an IC50 [6] of over 50 µM. The inhibition [7] was 47.7%, the inhibition [8] was 10.4% and the inhibition [9] was -7.3%. For the same compound, the inhibition [10] was -8.6%, the inhibition at 10 µM [11] was -7.8% and the inhibition (SRSF protein kinase 1) was -2%. The inhibition [12] was 5.3%, the inhibition [13] was 0.6% and the inhibition at 2 µM [14] was -29.7%. The half-life [15] was 2 h, the Activity [16] was 143 mM and the Activity (Lewis lung carcinoma) was “Active”.
